Reference: ChEMBL document CHEMBL2146477, “Antimicrobial Activity of Adenine-Based Inhibitors of NAD(+)-Dependent DNA Ligase” (ACS Med Chem Lett, 2012)
Values after ≈ are worked out from the molar mass of the structure shown.

What was measured:
[1] = Inhibition of NAD-dependent LigA in AcrABTolC deficient Haemophilus influenzae HIN101 after 20 mins by FRET assay
Summary of the method: (§1)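 LigA enzyme assay with NAD+ at a low multiple of its Km (around 1–10 μM). Percent inhibition was measured at 2-fold serial dilutions of compound, and IC50 was interpolated. The reported value is the geometric mean of at least 2 determinations.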

[2] = test system: Haemophilus influenzae; test: Antibacterial activity against AcrABTolC deficient Haemophilus influenzae HIN101 by NCCLS broth microdilution method; format: functional
[3] = Inhibition of NAD-dependent LigA in Streptococcus pneumoniae SPN100 after 20 mins by FRET assay; summary of the method: as §1
[4] = test system: Streptococcus pneumoniae; test: Antibacterial activity against Streptococcus pneumoniae SPN100 by NCCLS broth microdilution method; format: functional
[5] = test system: Haemophilus influenzae; test: Antibacterial activity against Haemophilus influenzae HIN102 overexpressing LigA by NCCLS broth microdilution method; format: functional
Summary of the method: (§2)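 MIC measured on the LigA-overexpressing strain, in duplicate on different days. The reported MIC is the geometric mean of the two. The maximum test concentration was 64 μg/mL.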

[6] = test system: Haemophilus influenzae; test: Ratio of MIC for AcrABTolC deficient Haemophilus influenzae HIN101 to MIC for Haemophilus influenzae HIN102 overexpressing LigA; format: functional
Summary of the method: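 MICs for parental HIN101 and isogenic LigA-overexpressing HIN102 were each run in duplicate on different days, up to 64 μg/mL, using geometric-mean values. A difference of at least 4-fold on both occasions was taken to mean the LigA mode of action in the parental strain.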

[7] = test system: Streptococcus pneumoniae; test: Ratio of MIC for Streptococcus pneumoniae SPN102 to MIC for Streptococcus pneumoniae SPN100
[8] = test system: Streptococcus pneumoniae; test: Antibacterial activity against Streptococcus pneumoniae SPN102 overexpressing LigA by NCCLS broth microdilution method; format: functional; summary of the method: as §2

Row | Structure (SMILES) | IC50 [1] [nM] | MIC [2] [µg/mL] | IC50 [3] [nM] | MIC [4] [µg/mL] | MIC [5] [µg/mL] | Ratio [6] | Ratio [7] | MIC [8] [µg/mL]
1 | Nc1nc(OC2CCC3CCCCC3C2)nc2c1ncn2[C@@H]1O[C@H](CO)[C@@H](O)[C@H]1O (stereo not given in full) | 400 | 16 (≈ 38.1 µM) | 80 | 1 (≈ 2.38 µM) | – | – | – | –
2 | C[C@H]1O[C@@H](n2cnc3c(N)nc(OC4CCC5CCCCC5C4)nc32)[C@H](O)[C@@H]1O (stereo not given in full) | 260 | 8 (≈ 19.8 µM) | 40 | 0.5 (≈ 1.24 µM) | 32 (≈ 79.3 µM) | 16 | – | –
3 | C[C@H]1O[C@@H](n2cnc3c(N)nc(OC4CCCC4)nc32)[C@H](O)[C@@H]1CC1CCCCC1 | – | – | 300 | 16 (≈ 38.5 µM) | – | – | 64 | 16 (≈ 38.5 µM)
4 | C[C@H]1O[C@@H](n2cnc3c(N)nc(OCC45CC6CC(CC(C6)C4)C5)nc32)[C@H](O)[C@@H]1O | 1700 | 32 (≈ 77 µM) | 200 | 2 (≈ 4.81 µM) | – | – | – | –
5 | Nc1nc(OC2CCC3CCCCC3C2)nc2c1ncn2C1CCCO1 (stereo not given) | 860 | 8 (≈ 22.4 µM) | 60 | 2 (≈ 5.6 µM) | 8 (≈ 22.4 µM) | 16 | – | –
6 | C[C@H]1O[C@@H](n2cnc3c(N)nc(OC4CCCC4)nc32)[C@H](O)[C@@H]1Oc1ccccc1 | 1300 | 64 (≈ 156 µM) | 50 | 2 (≈ 4.86 µM) | – | – | – | –
7 | Nc1nc(OC2CCC3CCCC3C2)nc2c1ncn2C1CCCO1 (stereo not given) | – | – | 200 | 4 (≈ 11.6 µM) | – | – | 64 | 32 (≈ 93.2 µM)
8 | Nc1nc(OC2CCCC2)nc2c1ncn2[C@@H]1O[C@H](CO)[C@@H](F)[C@H]1O | 300 | 8 (≈ 22.6 µM) | 100 | 4 (≈ 11.3 µM) | > 64 | 16 | 64 | > 64
